From PMC5351328 (Clinical and Translational Science, 2016)
Like-named read-outs stand apart in the source and are kept apart here.

Columns and labels:
[1] = system: I-FABP, flagellin, LBP, sCD14; assay type: in vivo, human; settings: within each group
Summary of the method: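 Participants with mild or moderate hepatic impairment and matched normal-function controls received a single-tablet 150 mg oral test compound, dosed over 14 days. I-FABP, flagellin, LBP and sCD14 were quantified by ELISA, following kit instructions, in plasma from Day 1 (predose), Day 7 and Day 14. Results were summarised by day as medians, IQR and change from baseline, using Wilcoxon tests.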

[2] = cited from earlier work
CCR5 = CCR5 (Homo sapiens, UniProt P51681); experiment: CCR5 antagonist activity: plasma CCR5 ligand; assay type: in vivo; settings: for CCL4 median fold-change: P < 0.05
Chain of CCR5 (P51681 whole entry): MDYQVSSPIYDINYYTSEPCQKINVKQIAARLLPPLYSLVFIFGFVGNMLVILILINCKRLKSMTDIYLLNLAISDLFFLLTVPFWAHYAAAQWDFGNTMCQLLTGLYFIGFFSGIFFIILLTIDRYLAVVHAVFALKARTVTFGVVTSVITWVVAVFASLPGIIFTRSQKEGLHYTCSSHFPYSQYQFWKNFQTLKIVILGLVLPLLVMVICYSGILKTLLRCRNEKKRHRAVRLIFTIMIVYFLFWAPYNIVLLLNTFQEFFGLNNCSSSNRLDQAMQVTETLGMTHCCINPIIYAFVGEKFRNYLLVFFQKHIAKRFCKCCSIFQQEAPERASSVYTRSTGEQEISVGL
Summary of the method: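 Adults with mild or moderate hepatic impairment and matched controls with normal hepatic function were given an oral 150 mg tablet of the test compound over 14 days. Plasma was sampled on Day 1 (predose), Day 7 and Day 14. CCL2, CCL3 and CCL4 were measured by Luminex multiplex and CCL5 by ELISA. Medians, IQR and change from baseline were reported, with Wilcoxon tests.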

CYP2C8 = settings: cited from earlier work
[3] = system: proinflammatory cytokines (IL-6, TNF-α, IL-1β, TGF-β); experiment: Plasma proinflammatory cytokines during treatment; assay type: in vivo, human
Summary of the method: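 Plasma was taken at Day 1 predose and on treatment Days 7 and 14. IL-6, TNF-α, IL-1β and TGF-β were quantified by Luminex multiplex bead assay, with a magnetic cytokine panel for IL-1β and IL-6. Values were summarised by study day as medians and interquartile ranges, with change from baseline. Comparisons used Wilcoxon tests.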

CYP3A4 [4] = settings: cited from earlier work
Safety and tolerability = assay type: in vivo, human; settings: for tolerability: 150 mg once daily for 14 days, regardless of HI
Summary of the method: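 Adverse events were monitored continuously and graded with the Division of AIDS toxicity scale. Hematology, clinical chemistry, urinalysis and 12-lead ECG were done at screening, baseline (Day –1), Day 14 and Day 28, with hematology and chemistry also at Day 7. Physical exams ran through follow-up (Day 28, or Day 35 for hepatic impairment). Data were summarised descriptively without formal statistical testing.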

CYP3A4 [5] = settings: cited from earlier work; remark: listed apart in the source
[6] = assay type: in vivo, human; settings: for CL/F / AUC / AUC(0-inf) / Cmax / concentration at 14 day / Tmax / Vd/F / half-life: geometric mean (SD); for AUC / AUC(0-inf) / Cmax / concentration at 14 day / Tmax / Vd/F / half-life: human, plasma, oral; for AUC: AUC0–τ; for AUC(0-inf): AUC0–∞; for concentration at 14 day: Cmin; for Vd/F: Vz/F; for time to steady-state conditions: predose samples
Summary of the method: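 Plasma sampled on Days 1 and 14 predose and 0.5–24 h postdose, plus predose on Days 3, 5, 7, 10, 13, 16. Blood kept on ice, spun 2,000g 15 min at 5°C within 45 min, and plasma stored at –70°C. Extraction was by protein precipitation with internal standard. Parameters came from noncompartmental analysis. ANOVA on ln-transformed Cmax, Cmin and AUC0–τ gave geometric mean ratios with 90% CIs versus matched controls.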

[7] = cited from earlier work; remark: listed apart in the source
[8] = cited from earlier work; remark: listed apart in the source
[9] = matched controls (mild) (N = 7)
[10] = matched controls (moderate) (N = 8)
[11] = mild hepatic impairment (N = 8)
[12] = moderate hepatic impairment (N = 8)
[13] = Day 14, mild hepatic impairment
[14] = Day 14, moderate hepatic impairment
[15] = 150 mg, Day 14, 150 mg once daily, matched controls (mild)
[16] = 150 mg, Day 14, 150 mg once daily, matched controls (moderate)
[17] = 150 mg, Day 14, 150 mg once daily, mild hepatic impairment
[18] = 150 mg, Day 14, 150 mg once daily, moderate hepatic impairment

CCL4 median fold-change (CCR5; after 7 days of treatment vs Day 1 (predose)): 1.8–2.3
CCL4 median fold-change (CCR5; after 14 days of treatment vs Day 1 (predose)): 1.6–2.5
CCL3 levels change during treatment (CCR5; any group): did not change significantly
CCL5 change during treatment (CCR5; matched controls (moderate) only, Day 14 vs Day 1, P = 0.008): increased significantly
CL/F ([6]; Day 1, 150 mg, matched controls (mild)): 22.1 L/h
CL/F ([6]; Day 1, 150 mg, matched controls (moderate)): 31.7 L/h
CL/F ([6]; Day 1, 150 mg, mild hepatic impairment): 27.1 L/h
CL/F ([6]; Day 1, 150 mg, moderate hepatic impairment): 25.8 L/h
CL/F ([6]; Day 14, 150 mg once daily, matched controls (mild)): 14.4 (1.5) L/h
CL/F ([6]; Day 14, 150 mg once daily, matched controls (moderate)): 25.3 (2.0) L/h
CL/F ([6]; Day 14, 150 mg once daily, mild hepatic impairment): 23.2 (1.9) L/h
CL/F ([6]; Day 14, 150 mg once daily, moderate hepatic impairment): 16.3 (1.3) L/h
AUC0–τ lower than matched controls [6, 13]: 38%
Cmax lower than matched controls [6, 13]: 40%
Cmin lower than matched controls [6, 13]: ~27%
AUC0–τ higher than matched controls [6, 14]: 55%
Cmax higher than matched controls [6, 14]: 29%
Cmin higher than matched controls [6, 14]: ~97%
AUC [6, 15]: 10400 ng·h/mL
AUC [6, 16]: 5940 ng·h/mL
AUC [6, 17]: 6470 ng·h/mL
AUC [6, 18]: 9180 ng·h/mL
AUC(0-inf) [6, 15]: 18900 ng·h/mL
AUC(0-inf) [6, 16]: 11000 ng·h/mL
AUC(0-inf) [6, 17]: 14600 ng·h/mL
AUC(0-inf) [6, 18]: 26100 ng·h/mL
Cmax [6, 15]: 759 ng/mL
Cmax [6, 16]: 469 ng/mL
Cmax [6, 17]: 452 ng/mL
Cmax [6, 18]: 607 ng/mL
concentration at 14 day [6, 15]: 248 ng/mL
concentration at 14 day [6, 16]: 140 ng/mL
concentration at 14 day [6, 17]: 180 ng/mL
concentration at 14 day [6, 18]: 275 ng/mL
Tmax [6, 15]: 5.66 h
Tmax [6, 16]: 4.49 h
Tmax [6, 17]: 5.34 h
Tmax [6, 18]: 4.83 h
Vd/F ([6]; 150 mg, Day 1, 150 mg, matched controls (mild)): 262 L
Vd/F ([6]; 150 mg, Day 1, 150 mg, matched controls (moderate)): 370 L
Vd/F ([6]; 150 mg, Day 1, 150 mg, mild hepatic impairment): 329 L
Vd/F ([6]; 150 mg, Day 1, 150 mg, moderate hepatic impairment): 386 L
Vd/F [6, 15]: 455 L
Vd/F [6, 16]: 816 L
Vd/F [6, 17]: 995 L
Vd/F [6, 18]: 886 L
half-life ([6]; 150 mg, t1/2, Day 1, 150 mg, moderate hepatic impairment): 624 min
half-life ([6]; 150 mg, t1/2, Day 14, 150 mg once daily, matched controls (mild)): 1320 min
half-life ([6]; 150 mg, t1/2, Day 14, 150 mg once daily, matched controls (moderate)): 1340 min
half-life ([6]; 150 mg, t1/2, Day 14, 150 mg once daily, mild hepatic impairment): 1780 min
half-life ([6]; 150 mg, t1/2, Day 14, 150 mg once daily, moderate hepatic impairment): 2260 min
time to steady-state conditions ([6]; matched controls): 7 to 10 days
time to steady-state conditions ([6]; participants with mild or moderate HI): 10 to 13 days
Structure (SMILES): CCCCOCCOc1ccc(-c2ccc3c(c2)/C=C(/C(=O)Nc2ccc([S@@+]([O-])Cc4cncn4CCC)cc2)CCCN3CC(C)C)cc1 [cenicriviroc]
I-FABP change during treatment [1]: None of these markers changed significantly
LBP change during treatment [1]: None of these markers changed significantly
flagellin change during treatment [1]: None of these markers changed significantly
sCD14 change during treatment [1]: None of these markers changed significantly
bound to plasma proteins [2]: > 98%
substrate of CYP2C8 (CYP2C8): substrate
IL-1β levels change during treatment ([3]; any group): did not change significantly
IL-6 levels change during treatment ([3]; any group): did not change significantly
TNF-α levels change during treatment ([3]; any group): did not change significantly
TGF-β levels change during treatment ([3]; moderate HI group, Day 1 vs Day 14, P < 0.01): increased
substrate of CYP3A4 (CYP3A4 [4]): substrate
tolerability (Safety and tolerability): generally well tolerated
tolerability (Safety and tolerability; listed as Cenicriviroc): well tolerated
AST (treatment-emergent Grade 1 elevation) (Safety and tolerability; Day 7, one matched control (moderate), resolved upon continued dosing): 1.3 x ULN
AST (Safety and tolerability; Day 28, another participant with moderate HI, screening 5.9 x ULN): 10.2 x ULN
Participants with any treatment-related AEs (Safety and tolerability; [9]): 3 (42.9) N (%)
Treatment-related AE: Dry mouth (Safety and tolerability; [9]): 2 (28.6) N (%)
Treatment-related AE: Epigastric discomfort (Safety and tolerability; [9]): 0 (0) N (%)
Treatment-related AE: Flatulence (Safety and tolerability; [9]): 0 (0) N (%)
Treatment-related AE: Headache (Safety and tolerability; [9]): 1 (14.3) N (%)
Treatment-related AEs Grade 1 (Safety and tolerability; [9]): 3 (42.9) N (%)
Treatment-related AEs Grade 2 (Safety and tolerability; [9]): 0 (0) N (%)
Treatment-related AEs Grade 3 (Safety and tolerability; [9]): 0 (0) N (%)
Treatment-related AEs Grade 4 (Safety and tolerability; [9]): 0 (0) N (%)
Participants with any treatment-related AEs (Safety and tolerability; [10]): 4 (50.0) N (%)
Treatment-related AE: Dry mouth (Safety and tolerability; [10]): 0 (0) N (%)
Treatment-related AE: Epigastric discomfort (Safety and tolerability; [10]): 0 (0) N (%)
Treatment-related AE: Flatulence (Safety and tolerability; [10]): 1 (12.5) N (%)
Treatment-related AE: Headache (Safety and tolerability; [10]): 1 (12.5) N (%)
Treatment-related AEs Grade 1 (Safety and tolerability; [10]): 4 (50.0) N (%)
Treatment-related AEs Grade 2 (Safety and tolerability; [10]): 0 (0) N (%)
Treatment-related AEs Grade 3 (Safety and tolerability; [10]): 0 (0) N (%)
Treatment-related AEs Grade 4 (Safety and tolerability; [10]): 0 (0) N (%)
Participants with any treatment-related AEs (Safety and tolerability; [11]): 6 (75.0) N (%)
Treatment-related AE: Dry mouth (Safety and tolerability; [11]): 0 (0) N (%)
Treatment-related AE: Epigastric discomfort (Safety and tolerability; [11]): 1 (12.5) N (%)
Treatment-related AE: Flatulence (Safety and tolerability; [11]): 1 (12.5) N (%)
Treatment-related AEs Grade 1 (Safety and tolerability; [11]): 6 (75.0) N (%)
Treatment-related AEs Grade 2 (Safety and tolerability; [11]): 0 (0) N (%)
Treatment-related AEs Grade 3 (Safety and tolerability; [11]): 0 (0) N (%)
Treatment-related AEs Grade 4 (Safety and tolerability; [11]): 0 (0) N (%)
Participants with any treatment-related AEs (Safety and tolerability; [12]): 4 (50.0) N (%)
Treatment-related AE: Dry mouth (Safety and tolerability; [12]): 0 (0) N (%)
Treatment-related AE: Epigastric discomfort (Safety and tolerability; [12]): 1 (12.5) N (%)
Treatment-related AE: Flatulence (Safety and tolerability; [12]): 0 (0) N (%)
Treatment-related AE: Headache (Safety and tolerability; [12]): 1 (12.5) N (%)
Treatment-related AEs Grade 1 (Safety and tolerability; [12]): 4 (50.0) N (%)
Treatment-related AEs Grade 2 (Safety and tolerability; [12]): 0 (0) N (%)
Treatment-related AEs Grade 3 (Safety and tolerability; [12]): 1 (12.5) N (%)
Treatment-related AEs Grade 4 (Safety and tolerability; [12]): 0 (0) N (%)
inhibition of CYP3A4 (CYP3A4 [5]): weak inhibitor
APRI, FIB-4 and enhanced liver fibrosis score ([7]; HIV-infected participants): decreases
sCD14 levels ([7]; HIV-positive participants (Study 202)): decreased
time to reach steady-state plasma concentrations ([8]; healthy participants): 8 to 10 days
plasma half-life ([8]; in humans): 30 to 40 h
effect of administration with food on bioavailability ([8]; in vivo): increase
